In PMC8428831 (Plant Biotechnology Journal, 2021):

How the values were obtained:
CgS = target: T1, CgS (Arabidopsis thaliana, UniProt P55217); test: Micro Scale Thermophoresis; assay type: binding
T1 sequence (P55217 69-563): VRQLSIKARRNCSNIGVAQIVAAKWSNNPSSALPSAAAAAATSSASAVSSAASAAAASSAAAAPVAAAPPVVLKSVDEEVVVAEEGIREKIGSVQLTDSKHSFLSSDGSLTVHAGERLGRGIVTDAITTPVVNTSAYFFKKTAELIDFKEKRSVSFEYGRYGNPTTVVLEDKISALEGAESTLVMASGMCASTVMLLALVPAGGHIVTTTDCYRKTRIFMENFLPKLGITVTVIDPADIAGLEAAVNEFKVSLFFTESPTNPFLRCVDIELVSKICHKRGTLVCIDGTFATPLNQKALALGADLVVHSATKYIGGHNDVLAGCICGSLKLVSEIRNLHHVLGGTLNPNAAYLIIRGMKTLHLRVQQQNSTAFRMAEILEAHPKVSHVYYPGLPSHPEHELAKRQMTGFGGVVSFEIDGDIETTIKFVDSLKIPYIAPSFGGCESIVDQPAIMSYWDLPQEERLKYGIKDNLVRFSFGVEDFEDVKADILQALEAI
Summary of the method: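 Purified recombinant AtCgS labelled with an amine-reactive fluorophore, 100 nM per capillary. Incubated with a dilution series of test compound and measured by microscale thermophoresis (Monolith NT.115). Baseline normalised to the mean of the three lowest concentrations. Signal fitted to a single-site binding model to give Kd.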

[1] = test system: methionine auxotroph E. coli transformed with AtCgS; assay type: cell-based; settings: for Bacterial growth with external methionine / Bacterial growth without external methionine: 50 µM compound, M9 minimal media; for Bacterial growth with external methionine: methionine 40 mg/L; for Bacterial growth without external methionine: no methionine
Summary of the method: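 Methionine-auxotroph E. coli LE392 carrying pQE-30–AtCgS grown in M9 minimal medium with IPTG, with or without 40 mg/L methionine. Test compound at 50 µM final, or a concentration series, from a 50 mM DMSO stock; DMSO-only controls (0.1%). OD600 read every 20 min for about 1000 min at 37 °C with orbital shaking. Curve slopes from a linear fit; slope ratio versus DMSO, in duplicate.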

Row | Compound | Kd (CgS) [µM] | Bacterial growth with external methionine [1] | Bacterial growth without external methionine [1] | Bacterial growth curves, dose–response without external methionine ([1]; variable concentrations, M9, no methionine) | Bacterial growth curves, dose–response with external methionine ([1]; variable concentrations, M9, with methionine)
1 | Cc1cc(O)nc(-c2cccc(NC(=O)c3c(O)cccc3F)c2)n1 [CGSI‐1, 2‐fluoro‐6‐hydroxy‐N‐(3‐(4‐hydroxy‐6‐methylpyrimidin‐2‐yl)phenyl)benzamide] | 29.4 | not active in its presence | active in the absence of methionine | clear dose–response behaviour | no effect
2 | C#CCC(N)C(=O)O (stereo not shown) [PAG, propargyl‐glycine, reference compound] |  | the cells grew in the presence of PAG | significantly inhibits cell growth |  | 
